In ChEMBL document CHEMBL1821718, “Curcumin recognizes a unique binding site of tubulin” (J Med Chem, 2011):
Blank lines part the entries; values can stand above or below the molecule they belong to. The source made the active and inactive calls. The calls are words filed in the database; no cut-off is given here.

Assays:
Capra hircus = organism: Capra hircus; assay: Binding affinity to goat brain tubulin by isothermal titration calorimetry
HeLa [1] = assay: Perturbation of spindle microtubule and chromosomal organization in human HeLa cells at 2.5 uM after 24 hrs by immunofluorescence method; type: functional, cell-based
How it was run: (§1)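 Cells exposed to 0–2.5 μM compound for 24 h, fixed in 2% paraformaldehyde, permeabilized, blocked with 5% BSA. Spindles stained with anti-α-tubulin (1:200) and rhodamine secondary (1:150); chromosomes stained with DAPI (1 μg/mL). Bipolar spindle and metaphase-plate alignment scored by confocal microscopy; three experiments.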

HeLa [2] = assay: Induction of apoptosis in human HeLa cells assessed as abnormality in nuclear DNA at 5 uM by DAPI staining technique; type: functional, cell-based
A549 [3] = assay: Disruption of interphase microtubule network in human A549 cells after 24 hrs by confocal microscopy; type: functional, cell-based
How it was run: (§2)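 A549 or HeLa cells at 10^6 cells/mL exposed to 0–2.5 μM compound for 24 h. PBS-washed, fixed in 2% paraformaldehyde, permeabilized 1 h (0.1% Na citrate, 0.1% Triton), blocked in 5% BSA. Stained with mouse anti-α-tubulin (1:200) then rhodamine anti-mouse IgG (1:150) plus DAPI 1 μg/mL. Interphase network imaged by confocal microscopy; n = 3.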

A549 [4] = assay: Perturbation of spindle microtubule and chromosomal organization in human A549 cells at 2.5 uM after 24 hrs by immunofluorescence method; type: functional, cell-based; how it was run: as §1
A549 [5] = assay: Antiproliferative activity against human A549 cells assessed as loss of cell viability after 48 hrs by MTT assay; type: functional, cell-based; conditions: A549, 48 h
How it was run: (§3)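 Cells seeded at 1 × 10^4 per well in DMEM with 10% FBS, 1 mM L-glutamine and antibiotics at 37 °C, 5% CO2. Exposed to 0–50 μM compound for 48 h. MTT (2 mg/mL in PBS) added until purple precipitate formed; absorbance read at 570 nm against 650 nm reference. Mean ± SEM, n = 4; IC50 taken from concentration-response.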

A549 [6] = assay: Disruption of interphase microtubule network in human A549 cells at 2.5 uM after 24 hrs by confocal microscopy; type: functional, cell-based; how it was run: as §2
A549 [7] = assay: Induction of apoptosis in human A549 cells assessed as apoptotic cells at 5 uM after 48 hrs by FITC-conjugated annexin-V/PI assay; type: functional
How it was run: (§4)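 About 1 × 10^6 A549 or HeLa cells treated with 0–5 μM compound for 48 h. Stained 15 min at room temperature in the dark with FITC-annexin V (1 μg/mL) and PI (0.5 μg/mL) in Ca2+-enriched binding buffer. Annexin-V-positive fraction quantified by flow cytometry.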

HeLa [8] = assay: Antiproliferative activity against human HeLa cells assessed as loss of cell viability after 48 hrs by MTT assay; type: functional, cell-based; how it was run: as §3
A549 [9] = assay: Disruption of human A549 cell morphology at 2.5 to 5 uM after 24 hrs by phase contrast microscopy; type: functional, cell-based
How it was run: (§5)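 A549 and HeLa cells grown in DMEM with 10% FBS at 37 °C, 5% CO2, exposed to 2.5 or 5 μM compound for 24 h. Morphology of control and treated cells recorded by inverted phase-contrast microscopy.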

HeLa [10] = assay: Disruption of interphase microtubule network in human HeLa cells after 24 hrs by confocal microscopy; type: functional, cell-based; how it was run: as §2
[11] = Binding affinity to goat brain tubulin by spectrofluorimetry
HeLa [12] = assay: Disruption of interphase microtubule network in human HeLa cells at 2.5 uM after 24 hrs by confocal microscopy; type: functional, cell-based; how it was run: as §2
A549 [13] = assay: Induction of apoptosis in human A549 cells assessed as abnormality in nuclear DNA at 5 uM by DAPI staining technique; type: functional, cell-based
HeLa [14] = assay: Induction of apoptosis in human HeLa cells assessed as apoptotic cells at 5 uM after 48 hrs by FITC-conjugated annexin-V/PI assay; type: functional; how it was run: as §4
HeLa [15] = assay: Disruption of human HeLa cell morphology at 2.5 to 5 uM after 24 hrs by phase contrast microscopy; type: functional, cell-based; how it was run: as §5
[16] = Inhibition of goat brain tubulin polymerization assessed as turbidity by UV spectrophotometry; design: species or system Capra hircus
How it was run: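 Goat brain tubulin in PEM buffer (50 mM PIPES pH 7, 1 mM EGTA, 0.5 mM MgCl2) with 1 mM GTP. Assembly initiated with 10% DMSO at 37 °C and turbidity followed at 360 nm. Half-maximal inhibition taken as the concentration reducing polymer mass by 50%; run in triplicate, at least two repetitions.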

HeLa [17] = assay: Induction of cell cycle arrest in human HeLa cells assessed as accumulation in G2/M phase at 5 uM after 24 hrs by flow cytometry; type: functional, cell-based
HeLa [18] = assay: Cell cycle arrest in nocodazole pre-treated human HeLa cells at 5 uM assessed as accumulation in G2/M phase after 8 hrs by flow cytometry; type: functional
How it was run: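 HeLa cells at 1 × 10^6 cells/mL held 20 h in nocodazole (2 μM in methods; 1.5 μM in text), washed, then given fresh medium with 5 μM compound for 8 h. Fixed in ice-cold methanol, treated 4 h at 37 °C with 1 mg/mL RNase A, stained with PI. G2/M fraction measured by FACS.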

HeLa (Homo sapiens) = assay: Induction of cell cycle arrest in human HeLa cells assessed as accumulation in G2/M phase at 5 uM after 24 hrs by flow cytometry
MCF7 = assay: Cell cycle arrest in nocodazole pre-treated human MCF7 cells; type: functional, cell-based

SMILES: COc1cc(C=C(C(=O)/C=C/c2ccc(O)c(OC)c2)C(=O)/C=C/c2ccc(O)c(OC)c2)ccc1O
Activity (HeLa [1]): Active | Activity (HeLa [2]): Active | Activity (A549 [3]): Dose-dependent effect | Activity (A549 [4]): Active | IC50 (A549 [5]): 7 µM | Activity (A549 [6]): Active | Activity (A549 [7]): 45% | IC50 (HeLa [8]): 6 µM | Activity (A549 [9]): Active | Activity (HeLa [10]): Dose-dependent effect | Ka [11]: 2.5 ×10⁶ /M | Activity (HeLa [12]): Active | Activity (A549 [13]): Active | Activity (HeLa [14]): 38% | Activity (HeLa [15]): Active | IC50 [16]: 16 µM | Activity (HeLa [17]): inactive | Activity (HeLa [18]): 35%

SMILES: COc1cc(/C=C/c2cc(/C=C/c3ccc(O)c(OC)c3)[nH]n2)ccc1O [CURCUMIN PYRAZOLE]
IC50 [16]: 23 µM

SMILES: COc1cc(/C=C/c2cc(/C=C/c3ccc(O)c(OC)c3)n(-c3cccc([N+](=O)[O-])c3)n2)ccc1O
IC50 [16]: 36 µM

SMILES: COc1cc(/C=C/c2cc(/C=C/c3ccc(O)c(OC)c3)n(-c3ccc(F)cc3)n2)ccc1O
IC50 [16]: 34 µM

SMILES: COc1cc(/C=C/c2cc(/C=C/c3ccc(O)c(OC)c3)on2)ccc1O
IC50 [16]: 26 µM

SMILES: COc1ccc(-n2nc(/C=C/c3ccc(O)c(OC)c3)cc2/C=C/c2ccc(O)c(OC)c2)cc1
IC50 [16]: 38 µM

More lines, main results first:

Activity (Capra hircus): inactive
SMILES: O=C(O)/C=C/c1ccccc1

Activity (Capra hircus): inactive
SMILES: O=C(O)/C=C/c1ccc(O)c(O)c1

IC50 (A549 [5]): 17 µM | Ka [11]: 5.01 ×10⁵ /M | IC50 [16]: 20 µM
SMILES: COc1cc(/C=C/C(=O)CC(=O)/C=C/c2ccc(O)c(OC)c2)ccc1O [CURCUMIN]
Activity (HeLa [1]): inactive | Activity (HeLa (Homo sapiens)): inactive | Activity (HeLa [2]): inactive | Activity (A549 [4]): inactive | Activity (A549 [6]): inactive | Activity (A549 [7]): 16% | Activity (A549 [9]): inactive | Activity (HeLa [12]): inactive | Activity (A549 [13]): inactive | Activity (HeLa [14]): 8% | Activity (HeLa [15]): inactive | Activity (MCF7): Active | Activity (HeLa [17]): inactive | Activity (HeLa [18]): 18%

Activity (Capra hircus): inactive
SMILES: COc1ccc(/C=C/C(=O)O)cc1OC

IC50 [16]: 60 µM
SMILES: COc1cc(/C=C/C(=O)CC(=O)/C=C/c2ccc(OC(C)=O)c(OC)c2)ccc1OC(C)=O

Activity (Capra hircus): inactive
SMILES: O=C(O)/C=C/c1ccccc1O

Activity (Capra hircus): inactive
SMILES: O=C(O)/C=C/c1ccc(O)cc1O
